Screening results from PubChem BioAssay.
A selection: hits, their analogues and other compounds. The true share with any hit is near 2.9%.
Rev-erbA mod – modulators of human Rev-erb alpha DNA binding; P20393; Rev-erbα–FITC-DNA binding, fluorescence polarization, 90 min; activity, % at 10 µM; 370,000 compounds, 0.79% hits;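 active means activity above about 14%, limit read from the data; passing the limit was not always enough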;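 further: 0% = DMSO wells with 35 nM protein and 100% = DMSO wells with 750 nM protein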
Target sequence (P20393 whole entry, looked up): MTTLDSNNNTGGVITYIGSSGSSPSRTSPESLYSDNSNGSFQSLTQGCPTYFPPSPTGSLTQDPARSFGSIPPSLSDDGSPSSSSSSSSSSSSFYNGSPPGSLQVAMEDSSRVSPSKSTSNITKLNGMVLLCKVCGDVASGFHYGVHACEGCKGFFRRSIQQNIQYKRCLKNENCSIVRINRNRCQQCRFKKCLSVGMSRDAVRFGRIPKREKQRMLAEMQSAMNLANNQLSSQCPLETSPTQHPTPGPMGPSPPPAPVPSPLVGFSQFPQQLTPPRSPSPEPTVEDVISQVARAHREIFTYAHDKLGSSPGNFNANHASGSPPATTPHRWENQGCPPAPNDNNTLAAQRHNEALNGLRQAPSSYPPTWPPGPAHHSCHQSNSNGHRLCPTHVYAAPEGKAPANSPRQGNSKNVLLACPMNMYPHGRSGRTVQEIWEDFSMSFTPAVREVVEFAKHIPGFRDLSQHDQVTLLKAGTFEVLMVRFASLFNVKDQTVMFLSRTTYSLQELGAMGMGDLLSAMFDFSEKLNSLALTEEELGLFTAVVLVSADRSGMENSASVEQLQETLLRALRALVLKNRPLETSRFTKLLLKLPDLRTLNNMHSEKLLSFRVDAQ
MIN6 prolif – induces beta-cell replication in MIN6 cells; MIN6 cells proliferation, ATPlite luminescence, 48 h; cells starved in 0.2% serum; 100% = growth in 10% serum; proliferation, % at 10 µM; 330,000 compounds, 0.29% hits;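 active means compounds whose signal lies at least 3.5 SD above the mean of all wells on their plate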;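 further: 0% = DMSO-treated cells in low-serum medium and 100% = 10% serum control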
T cruzi repl – T. cruzi replication inhibition; T. cruzi beta-gal in NIH3T3, luminescence, 90 h; 300,000 compounds, 1.4% hits; AID 1885; inhibition, % (no concentration beside the values);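 active means mean inhibition across valid replicates above about 55%, limit read from the data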;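 further: signal also drops with host cell toxicity which is not excluded here; 0% = plate median of DMSO wells and 100% = zero luminescence signal; higher percent means less beta-gal luminescence so fewer parasites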
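Test system: β-gal T. cruzi (Tulahuen C4) inside NIH/3T3 cells / Quantity: 5,000 cells/well / Measured by: luminescence from GalScreen with 0.05% NP40, read after 60 min / Medium: DMEM plus 2% FBS / Measure: parasite load inhibition, % / Reagent: Tulahuen C4 trypomastigotes, 5000/well / Schedule: co-culture of at least 90 h after 3 h attachment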
iPSC survival up – hiPSC single-cell survival enhancement; ATPlite luminescence; 100% = ROCK inhibitor wells, 0% = DMSO; survival enhancement, % at 20 µM; 360,000 compounds, 0.044% hits; in the data active means survival enhancement above about 18%;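 further: cells exposed to compounds for 16 hours before the ATP read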
TAG inh – reduces triacylglycerol accumulation in H9c2 cells | Nile Red lipid (TAG) fluorescence; cells loaded with 200 µM oleic acid | inhibition, % at 12.5 µM | 230,000 compounds, 0.66% hits | AID 651582;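 active means pattern-corrected inhibition of lipid staining of at least 50% with the nuclear-stain viability signal not falling by more than 50%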;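 further: 0% = DMSO wells and 100% = triacsin C control wells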
PG9 Ab binder – small molecules binding HIV-1 gp120 antibody PG9. TR-FRET gp120-PG9 antibody binding. inhibition, % at 6.7 µM. 360,000 compounds, 0.43% hits; in the data active means inhibition above about 8.5%
An asterisk follows results filed as active; . = no result given.

SMILES	Rev-erbA mod	MIN6 prolif	T cruzi repl	iPSC survival up	TAG inh	PG9 Ab binder
COc1ccc(Nc2nc(N3CCCC3)nc3ccccc23)c(OC)c1	-4	-4	65*	0	.	-1
O=C(Nc1ccc2c(c1)Cc1ccccc1-2)c1cccnc1	-1	0	4	0	-9	-1
CCCN1C=CC(=C/C=C(\C#N)C(=O)OCC)C=C1	.	-3	4	.	.	.
Cc1cccc2sc(NNC(=O)c3ccc(S(=O)(=O)N4CCc5ccccc5C4)cc3)nc12	7	-7	60*	-3	15	-2
Clc1nc2c(ccc3ccccc32)[nH]1	2	0	-7	0	-5	-1
CN1C(=O)C(CC(=O)Nc2ccc(Cl)cc2)N(Cc2ccco2)C1=S (centres undefined)	-3	-1	-17	-1	5	0
Cc1cc2c3c(c1)C1(C(=O)N3C(C)(C)CC2C)C(C#N)=C(N)Oc2cc(O)ccc21 (centres undefined)	2	-6	66*	-2	.	-2
C/C(=N\NC(=O)c1cc(-c2cccnc2)nc2ccccc12)c1ccccc1O	0	-4	63*	4	.	3
Cc1ccc(CNC(=O)CCC2CCCN(Cc3cc4ccccc4o3)C2)o1 (centres undefined)	-5	-2	56*	0	-2	3
O=C(NCC1CCCO1)c1ccccc1OCc1ccc(F)cc1 (centres undefined)	-6	4	-1	0	8	-1
CN(CC(=O)Nc1cccc(F)c1)C(=O)c1ccccc1OCC(=O)Nc1cccc(C(F)(F)F)c1	7	-4	61*	0	-6	-1
CCOC(=O)[C@@H]1CSCCS(=O)(=O)N1	2	.	.	4	-8	0
O=C(O)CC(c1ccc(F)cc1F)N1Cc2ccccc2C1=O (centres undefined)	.	0	-10	0	.	.
O=C(CN1C(=O)CCC1=O)Nc1nc2c(F)cc(F)cc2s1	0	-2	-17	1	-22	0
COc1ccc(NC(=O)/C(=C\c2ccc(OS(=O)(=O)c3ccc(C)cc3)cc2)NC(=O)c2ccccc2)cc1	1	-3	24	-4	4	-1
C/C(=N\Nc1ncc(Cl)cc1Cl)c1ccccn1	.	.	69*	0	-24	.
NC(Cc1ccc(C(F)(F)F)cc1)c1csc(Nc2cc(NCc3ccco3)ncn2)n1 (centres undefined)	-1	.	.	-2	29	-1
CN1CCN(C(c2ccc(C(F)(F)F)cc2)c2ccc3cccnc3c2O)CC1 (centres undefined)	0	0	71*	.	.	0
CCC(C)(C)n1nnnc1C(c1cccnc1)N1CCN(c2cccc(C(F)(F)F)c2)CC1 (centres undefined)	-2	-3	62*	3	-4	-3
N#C/C(=C\c1cn(Cc2ccccc2)c2ccccc12)C(=O)NCc1ccco1	-1	0	-5	0	.	-2
CCCCOC(=O)c1ccc(NS(=O)(=O)c2cc(-c3nnnn3CC)ccc2OC)cc1	-1	1	-17	-1	.	0
Nc1cccc(C(=O)c2ccccc2C(=O)O)c1	1	.	.	6	0	0
CSc1ccccc1C(=O)C1CCCN(Cc2cnn(-c3ccccc3)c2)C1 (centres undefined)	4	-2	74*	-1	.	2
Cc1ccc(NC(=O)c2ccc(N/N=C/c3cccc(O)c3)c([N+](=O)[O-])c2)cc1	13	-5	27	0	60*	0
Fc1cccc(Cl)c1CNc1ccc(N2CCCC2)cc1	-7	-6	94*	-2	.	-1
SMILES	Rev-erbA mod	MIN6 prolif	T cruzi repl	iPSC survival up	TAG inh	PG9 Ab binder
COc1ccc(Cn2nnnc2C(c2ccccn2)N2CCN(c3cc(Cl)ccc3C)CC2)cc1 (centres undefined)	0	-4	65*	-2	.	2
Oc1ccc(-c2nccc(-c3ccccn3)n2)cc1	4	-2	3	1	.	-4
COc1ccc(/C=C/C(=O)Nc2cc(C)nn2-c2nc3ccccc3[nH]2)cc1	2	-5	55*	-2	.	-1
Cc1oc(-c2ccccc2F)nc1CN1CCC(C(=O)NCc2ccco2)CC1	2	-4	-2	-2	28	1
COc1ccc(-n2c(C)cc(-c3cn4cccc(C)c4n3)c2C)cc1	-1	-7	38	-1	12	2
CCN(CCCCCN(C)C)Cc1cc2ccccc2o1	-7	0	55*	-2	.	1
Cc1ccc(/C(C#N)=C\c2ccc(N3CCOCC3)o2)cc1	4	-4	58*	-2	.	-1
O=C1c2ccccc2C(=O)c2c1oc(C(F)(F)F)c2C(=O)c1ccccc1	0	-4	59*	-1	33	0
CCOc1ccc(-n2cc(C(=O)Nc3cccc(Cl)c3)c3cc(OC)c(OC)cc3c2=O)cc1	2	-3	64*	-1	33	2
CCC(C)Nc1nc(-c2ccccn2)nc2ccccc12 (centres undefined)	-3	-7	64*	0	.	3
CCCCOc1ccc(Cl)cc1CSc1n[nH]c(C)n1	0	-3	9	0	.	-1
O=C(Cn1cnc2cc([N+](=O)[O-])ccc2c1=O)Nc1ccccc1-c1ccccc1	3	-5	58*	0	-5	-2
O=C(Nc1nc(-c2ccccc2)cs1)C1CCCCN1S(=O)(=O)c1ccc(Cl)cc1 (centres undefined)	-1	-6	78*	-1	.	.
CCc1ccc2oc(-c3ccc(OC)cc3)cc(=Nc3cccc(C(=O)O)c3)c2c1	-11	-3	10	-1	5	-1
Cc1cccc(C(=O)OCC(=O)N2c3ccccc3CC2C)c1C (centres undefined)	-2	.	.	0	-9	0
COc1ccc(-c2oc3ccc(-c4ccc5c(c4)OCO5)cc3c2C#CC2(O)CCCCC2)cc1	4	-9	28	2	-5	0
Cc1ccc(-c2cc(C(F)F)n3ncc(C(=O)N4CCCCC4c4cccnc4)c3n2)cc1 (centres undefined)	3	-1	63*	0	15	3
COc1cc(OC)cc(-c2c(Sc3ccccc3)c3cc(-c4cnc(N5CCOCC5)nc4)ccc3n2C)c1	9	.	.	-1	.	0
CCN(CCCNC(=O)CCCOc1cc(=O)n(C)c2ccccc12)Cc1ccccc1	-1	-3	55*	-3	.	-2
Cc1ccc(Nc2nc(N/N=C\c3ccc4c(c3)OCO4)nc(N3CCOCC3)n2)cc1	5	-7	58*	0	136	1
O=C(N/N=C/c1ccco1)c1cc(-c2ccccc2)nc2ccccc12	1	-3	-13	0	.	-2
Cc1ccc(F)c(S(=O)(=O)NC(=O)C2(C)CCN2C(=O)c2sccc2C)c1 (centres undefined)	-5	.	.	-2	-2	-1
